Measured values from ChEMBL document CHEMBL1142705, “Rational design, synthesis, and structure-activity relationships of aryltriazoles as novel corticotropin-releasing factor-1 receptor antagonists” (J Med Chem, 2005).

Legend:
[1] = target: T1, Corticotropin-releasing factor receptor 1 (Homo sapiens, UniProt P34998); assay: Inhibition of [125I][Tyr0]-sauvagine binding to human Corticotropin releasing factor receptor 1 expressed in mouse fibroblast Ltk- cells; assay type: cell-based
T1 sequence (P34998 whole entry): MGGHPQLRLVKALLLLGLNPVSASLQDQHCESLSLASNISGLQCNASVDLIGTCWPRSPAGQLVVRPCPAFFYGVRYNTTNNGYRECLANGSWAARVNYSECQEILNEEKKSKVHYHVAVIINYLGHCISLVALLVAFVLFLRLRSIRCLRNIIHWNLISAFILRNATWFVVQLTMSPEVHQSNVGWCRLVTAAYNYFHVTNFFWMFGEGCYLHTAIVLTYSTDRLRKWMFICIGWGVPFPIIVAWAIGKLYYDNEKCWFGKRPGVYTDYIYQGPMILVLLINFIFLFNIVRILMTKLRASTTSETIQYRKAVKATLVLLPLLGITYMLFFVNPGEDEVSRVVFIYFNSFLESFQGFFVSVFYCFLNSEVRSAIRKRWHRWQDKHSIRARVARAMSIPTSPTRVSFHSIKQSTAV

[2] = target: Corticotropin releasing factor receptor (Rattus norvegicus, UniProt P47866+P35353); assay: Inhibition of corticotropin releasing factor stimulated cAMP production in rat pituitary assay; assay type: functional, tissue-based, Pituitary gland
[3] = target: T2, Corticotropin-releasing factor receptor 2 (Homo sapiens, UniProt Q13324); assay: Binding affinity for human Corticotropin releasing factor receptor 2
T2 sequence (Q13324 whole entry): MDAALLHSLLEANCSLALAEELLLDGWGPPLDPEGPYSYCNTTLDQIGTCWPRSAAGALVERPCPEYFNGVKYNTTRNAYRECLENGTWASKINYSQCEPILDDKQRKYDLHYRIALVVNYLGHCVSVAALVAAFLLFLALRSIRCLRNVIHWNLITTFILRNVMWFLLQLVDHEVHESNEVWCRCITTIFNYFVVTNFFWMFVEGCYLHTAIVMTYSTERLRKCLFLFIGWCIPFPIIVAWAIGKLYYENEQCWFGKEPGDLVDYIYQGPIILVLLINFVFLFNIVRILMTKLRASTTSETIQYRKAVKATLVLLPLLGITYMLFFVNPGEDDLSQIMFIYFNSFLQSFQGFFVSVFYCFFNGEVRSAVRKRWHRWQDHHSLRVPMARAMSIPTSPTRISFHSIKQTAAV

[4] = Peak plasma concentration upon oral administration of 2 mg/kg to rats; assay type: ADME, organism-based; design: dose 2 mg/kg, route oral; details: rat
How it was run: (§1)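 Male Sprague-Dawley rats were dosed at 1 mg/kg iv via the tail vein and at 2 mg/kg by oral gavage, n = 3 per time point. The dosing solution was in purified water at 2 mL/kg. Terminal plasma was sampled at set times (composite design), acetonitrile-precipitated and analysed by LC-MS/MS (LLOQ 5 ng/mL). Parameters came from noncompartmental analysis.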

[5] = Volume of distribution in rats upon intravenous administration of 1 mg/kg; assay type: ADME, organism-based; design: dose 1 mg/kg, route intravenous; details: rat, in vivo, read-out: V; how it was run: as §1
[6] = Area under concentration time curve upon oral administration of 2 mg/kg to rats; assay type: ADME, organism-based; design: dose 2 mg/kg, route oral; details: rat, in vivo; how it was run: as §1
[7] = Time to attain peak plasma concentration upon oral administration of 2 mg/kg to rats; assay type: ADME, organism-based; design: dose 2 mg/kg, route oral; details: rat; how it was run: as §1
[8] = Clearance of compound in rats upon intravenous administration of 1 mg/kg; assay type: ADME, organism-based; design: dose 1 mg/kg, route intravenous; details: rat, in vivo; how it was run: as §1
[9] = Plasma half life in rats upon intravenous administration of 1 mg/kg; assay type: ADME, organism-based; design: dose 1 mg/kg, route intravenous; details: rat; how it was run: as §1
[10] = Bioavailability upon 2 mg/kg oral administration to rats; assay type: ADME, organism-based; details: rat, in vivo; how it was run: as §1
[11] = Ratio of compound concentration in brain to that of plasma of rats upon intravenous administration of 1 mg/kg; assay type: ADME, organism-based; design: dose 1 mg/kg, route intravenous; details: rat
How it was run: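 Male Sprague-Dawley rats, 3 per time point, received 1 mg/kg iv by tail vein at 2 mL/kg in filtered purified water. Terminal blood and brain were taken at set times for composite sampling. Plasma was acetonitrile-precipitated and half-brains were homogenized in 50:50 acetonitrile/water, then measured by LC-MS/MS (LLOQ 5 ng/mL plasma, 0.5 ng/g brain). Ratio = brain AUC / plasma AUC, noncompartmental.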

Ki [1] [nM] | SMILES | other results
28 | CCCN(c1nc(-c2ccc(Cl)cc2OC)n(C)n1)C(C1CC1)C1CC1 | 
9.2 | CCCN(c1nc(-c2ccc(Cl)cc2Cl)n(C)n1)C(C1CC1)C1CC1 | IC50 [2]: 90 nM; Ki [3]: > 10000 nM
61 | CCCC(c1ccccc1)N(CCC)c1nc(-c2ccc(OC)cc2C)n(C)n1 (configuration not stated) | 
150 | CCC(c1ccccc1)N(CC)c1nc(-c2ccc(Cl)cc2OC)n(C)n1 (configuration not stated) | 
440 | CCCCC(CC)N(CC1CC1)c1nc(-c2ccc(Cl)cc2OC)n(C)n1 (configuration not stated) | 
280 | CCCCC(CC)N(CCOC)c1nc(-c2ccc(Cl)cc2OC)n(C)n1 (configuration not stated) | 
910 | CCCN(c1nc(-c2ccc(Cl)cc2OC)n(C)n1)C(C(C)C)C(C)C | 
12 | CCCN(c1nc(-c2ccc(Cl)cc2OC)n(C)n1)C(CC)c1ccc(C(F)(F)F)cc1 (configuration not stated) | 
24 | CCCCC(c1ccc(F)cc1)N(CCC)c1nc(-c2ccc(OC)cc2OC)n(C)n1 (configuration not stated) | 
120 | CCCC(c1ccccc1)N(CCC)c1nc(-c2ccc(OC)cc2OC)n(C)n1 (configuration not stated) | 
> 10000 | CCCN(CCC)c1nc(-c2ccc(Cl)cc2OC)n(C)n1 | 
84 | CCCC(c1ccccc1)N(CCC)c1nc(-c2cc(OC)c(OC)cc2Cl)n(C)n1 (configuration not stated) | 
428 | CCCN(c1nc(-c2ccc(Cl)cc2OC)n(C)n1)[C@H](CC)c1ccc(C(F)(F)F)cc1 | 
46 | CCCC[C@H](c1ccc(F)cc1)N(CCC)c1nc(-c2ccc(Cl)cc2OC)n(C)n1 | 
380 | CCC[C@H](c1ccccc1)N(CCC)c1nc(-c2ccc(OC)cc2C)n(C)n1 | 
5.7 | CCCC[C@@H](c1ccccc1)N(CCC)c1nc(-c2ccc(OC)cc2C)n(C)n1.Cl | IC50 [2]: 92 nM
5.2 | CCCN(c1nc(-c2ccc(Cl)cc2OC)n(C)n1)[C@@H](CC)c1ccc(C(F)(F)F)cc1.Cl | IC50 [2]: 120 nM

Ki [1] [nM] | SMILES | other results
9 | CCC[C@@H](c1ccccc1)N(CCC)c1nc(-c2ccc(OC)cc2C)n(C)n1.Cl | IC50 [2]: 120 nM
2.7 | CCCC[C@@H](c1ccc(F)cc1)N(CCC)c1nc(-c2ccc(Cl)cc2OC)n(C)n1.Cl | IC50 [2]: 49 nM
350 | CCCC[C@H](c1ccccc1)N(CCC)c1nc(-c2ccc(OC)cc2C)n(C)n1 | 
4 | CCCC[C@@H](c1ccccc1)N(CCC)c1nc(-c2ccc(Cl)cc2OC)n(C)n1.Cl | IC50 [2]: 56 nM
 | CCCN(c1nc(-c2ccc(OC)cc2C)n(C)n1)[C@@H](CC)c1ccc(C(F)(F)F)cc1.Cl | IC50 [2]: 270 nM
6.3 | CCC[C@@H](c1ccccc1)N(CCC)c1nc(-c2ccc(Cl)cc2OC)n(C)n1.Cl | IC50 [2]: 91 nM
22 | CCC[C@@H](c1ccccc1)N(CCC)c1nc(-c2ccc(OC)cc2OC)n(C)n1.Cl | IC50 [2]: 240 nM
16.3 | CCC[C@@H](c1ccccc1)N(CCC)c1nc(-c2cc(OC)c(OC)cc2Cl)n(C)n1.Cl | IC50 [2]: 240 nM
> 10000 | CCCN(c1nc(-c2ccc(Cl)cc2Cl)nn1C)C(C1CC1)C1CC1 | 
14 | CCCC(c1ccccc1)N(CCC)c1nc(-c2ccc(Cl)cc2OC)n(C)n1 (configuration not stated) | 
7.3 | CCCCC(c1ccc(F)cc1)N(CCC)c1nc(-c2ccc(Cl)cc2OC)n(C)n1 (configuration not stated) | Cmax [4]: 290 ng/mL; Vd [5]: 7.8 L/kg; AUC [6]: 1010 ng·h/mL; Tmax [7]: 0.5 h; clearance [8]: 27.7 mL/min/kg; half-life [9]: 3.3 h; bioavailability [10]: 84%; Ratio [11]: 20%
46 | CCCCC(CC)N(CCC)c1nc(-c2ccc(Cl)cc2OC)n(C)n1 (configuration not stated) | 
690 | CCCN(c1nc(-c2ccc(Cl)cc2OC)n(C)n1)C(C)CC (configuration not stated) | 
6.9 | CCCCC(c1ccccc1)N(CCC)c1nc(-c2ccc(OC)cc2C)n(C)n1 (configuration not stated) | 
3400 | CCCN(CCC)c1nc(-c2ccc(Cl)cc2Cl)n(C)n1 | 
26 | CCCN(c1nc(-c2ccc(Cl)cc2OC)n(C)n1)C(CC)c1ccccc1 (configuration not stated) | 
2 | CCCN(CC1CC1)c1nc(C)nc(Nc2c(Cl)cc(Cl)cc2Cl)c1Cl | 
